Measurements taken from ChEMBL document CHEMBL1147851, “Novel class of arylpiperazines containing N-acylated amino acids: their synthesis, 5-HT1A, 5-HT2A receptor affinity, and in vivo pharmacological evaluation” (Bioorg Med Chem, 2007).
Activity calls are given as the source filed them. No cut-off for these calls is given here.

Legend:
Mus musculus [1] = experiment: Anxiolytic-like activity in Swiss Albino mouse at 2.5 mg/kg by four plate test; type: functional
Procedure, shortened: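 Male Albino Swiss mice (24–28 g), each used once, 10 per dose group. Dosing ip at 10 mL/kg, 30 or 60 min before testing depending on agent; tested compounds given as suspensions in 1% aqueous Tween 80. Four-metal-plate floor; 15 s exploration, then each plate-to-plate crossing shocked (120 V, 0.5 s), no new shock for 3 s if still running. Punished crossings counted over 60 s; one-way ANOVA, Dunnett's test.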

Mus musculus [2] = experiment: Anxiolytic-like activity in Swiss Albino mouse at 5 mg/kg by four plate test; type: functional
Procedure, shortened: (§1)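 Four-plate test in male Albino Swiss mice, dosed ip 30 or 60 min before testing. After 15 s of exploration, each plate-to-plate crossing triggered a 0.5 s, 120 V floor shock, with no new shock for the next 3 s. Punished crossings were counted over 60 s. n = 10 per group; ANOVA with Dunnett's test.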

[3] = target: T1, 5-hydroxytryptamine receptor 1A (Rattus norvegicus, UniProt P19327); experiment: Displacement of [3H]8-OH-DPAT from serotonin 5HT1A receptor in rat brain hippocampus; type: tissue-based
T1 sequence (P19327 whole entry): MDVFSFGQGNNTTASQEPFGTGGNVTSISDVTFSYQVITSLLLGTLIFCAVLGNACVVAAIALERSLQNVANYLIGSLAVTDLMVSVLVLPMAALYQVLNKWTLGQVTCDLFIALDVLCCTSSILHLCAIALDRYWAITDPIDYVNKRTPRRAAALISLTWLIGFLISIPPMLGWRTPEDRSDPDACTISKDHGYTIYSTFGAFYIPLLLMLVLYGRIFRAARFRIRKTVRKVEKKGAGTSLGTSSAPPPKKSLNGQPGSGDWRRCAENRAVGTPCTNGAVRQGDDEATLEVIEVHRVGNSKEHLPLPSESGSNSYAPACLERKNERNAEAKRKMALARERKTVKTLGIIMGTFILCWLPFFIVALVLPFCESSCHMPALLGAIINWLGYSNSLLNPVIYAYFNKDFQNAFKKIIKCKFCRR
Procedure, shortened: (§2)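 Full competition binding with 8–10 drug concentrations (10^-10–10^-3 M), each in triplicate. Ki was derived from at least three experiments.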

[4] = target: 5-hydroxytryptamine receptor 2A (Rattus norvegicus, UniProt P14842); experiment: Displacement of [3H]ketanserin from serotonin 5HT2A receptor in rat brain cortex; type: tissue-based; procedure, shortened: as §2
Sequence of 5-hydroxytryptamine receptor 2A (P14842 whole entry): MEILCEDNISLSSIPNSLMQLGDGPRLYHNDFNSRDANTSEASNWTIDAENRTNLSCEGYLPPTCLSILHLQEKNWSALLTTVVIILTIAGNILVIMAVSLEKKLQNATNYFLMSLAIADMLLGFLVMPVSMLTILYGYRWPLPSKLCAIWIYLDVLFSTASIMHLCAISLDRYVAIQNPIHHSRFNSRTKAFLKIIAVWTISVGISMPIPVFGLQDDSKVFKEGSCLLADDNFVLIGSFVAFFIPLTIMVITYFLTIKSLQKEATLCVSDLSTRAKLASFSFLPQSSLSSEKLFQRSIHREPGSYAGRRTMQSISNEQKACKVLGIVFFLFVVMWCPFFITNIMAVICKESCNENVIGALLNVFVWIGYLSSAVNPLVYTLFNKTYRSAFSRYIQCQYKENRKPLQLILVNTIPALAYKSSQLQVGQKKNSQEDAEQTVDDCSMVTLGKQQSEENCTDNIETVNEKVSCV

D(2) dopamine receptor = D(2) dopamine receptor (Rattus norvegicus, UniProt P61169); experiment: Displacement of [3H]spiperone from dopaminergic D2 receptor in rat striatal membrane; type: cell membranes, Striatum
Sequence of D(2) dopamine receptor (P61169 whole entry): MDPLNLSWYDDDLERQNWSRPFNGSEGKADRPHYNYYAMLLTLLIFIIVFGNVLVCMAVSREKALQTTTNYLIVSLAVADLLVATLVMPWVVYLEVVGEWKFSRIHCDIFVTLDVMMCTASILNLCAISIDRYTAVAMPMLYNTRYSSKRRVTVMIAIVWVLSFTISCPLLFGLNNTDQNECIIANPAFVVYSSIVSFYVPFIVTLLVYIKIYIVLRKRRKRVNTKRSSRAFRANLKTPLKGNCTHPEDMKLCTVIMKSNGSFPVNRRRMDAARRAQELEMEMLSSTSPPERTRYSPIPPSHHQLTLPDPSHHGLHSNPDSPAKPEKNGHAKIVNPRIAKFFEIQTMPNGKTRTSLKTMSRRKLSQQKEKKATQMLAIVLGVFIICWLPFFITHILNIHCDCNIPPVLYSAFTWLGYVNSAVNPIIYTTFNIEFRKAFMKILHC
Procedure, shortened: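 Rat striatal membranes incubated with [3H]spiperone, with 50 nM ketanserin added to block 5-HT2A sites. Nonspecific binding was defined with 5 μM (±)-butaclamol. Incubation 30 min at 37 °C, stopped by vacuum filtration, washed with 50 mM potassium phosphate pH 7.4, counted by liquid scintillation. Estimated Ki (Cheng–Prusoff) came from two concentrations (0.1, 1 μM) in triplicate, three experiments.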

Mus musculus [5] = organism: Mus musculus; experiment: Decrease in body temperature in Albino Swiss mouse
Mus musculus [6] = experiment: Anxiolytic-like activity in Swiss Albino mouse at 10 mg/kg by four plate test; type: functional; procedure, shortened: as §1
Mus musculus [7] = experiment: Anxiolytic-like activity in Swiss Albino mouse at 20 mg/kg by four plate test; type: functional; procedure, shortened: as §1
[8] = target: T2, 5-hydroxytryptamine receptor 1A (Mus musculus) (UniProt Q64264); experiment: Antagonist activity at 5-HT1A receptor in Swiss Albino mouse assessed as decrease in 8-OH-DPAT induced body temperature; type: functional
T2 sequence (whole entry): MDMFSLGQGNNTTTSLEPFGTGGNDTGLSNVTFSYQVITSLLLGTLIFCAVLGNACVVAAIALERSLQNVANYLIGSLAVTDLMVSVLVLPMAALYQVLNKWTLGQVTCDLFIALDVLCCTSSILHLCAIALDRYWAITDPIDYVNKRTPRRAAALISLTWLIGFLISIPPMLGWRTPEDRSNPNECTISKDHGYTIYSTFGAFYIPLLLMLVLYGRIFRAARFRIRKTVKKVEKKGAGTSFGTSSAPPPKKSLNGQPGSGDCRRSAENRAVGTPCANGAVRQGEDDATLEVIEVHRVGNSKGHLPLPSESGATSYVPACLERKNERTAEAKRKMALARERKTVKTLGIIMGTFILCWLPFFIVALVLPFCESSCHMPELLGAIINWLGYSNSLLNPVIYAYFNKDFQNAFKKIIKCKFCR
Procedure, shortened: (§3)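 Male Albino Swiss mice. 8-OH-DPAT 5 mg/kg sc induced hypothermia. Test agents were suspended in 1% aqueous Tween 80 and given ip 45 min before 8-OH-DPAT. Rectal temperature was taken 15, 30, 45 and 60 min after 8-OH-DPAT and expressed as change (Δt) from basal temperature. Six to ten animals per dose.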

Mus musculus [9] = organism: Mus musculus; experiment: Decrease in body temperature in C57BL/6J mouse; type: functional, organism-based
[10] = target: T2, 5-hydroxytryptamine receptor 1A (Mus musculus); experiment: Activity at 5HT1A receptor in Swiss Albino mouse assessed as decrease in 8-OH-DPAT induced body temperature; type: functional; conditions: filed as agonist; procedure, shortened: as §3
Mus musculus [11] = experiment: Antidepressant-like activity in Swiss Albino mouse at 5 mg/kg by forced swimming test; type: functional
Procedure, shortened: (§4)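 Porsolt forced swim in male Albino Swiss mice, agents given ip (1% Tween 80 suspension) 30 min beforehand. Mice were placed in a cylinder 10 cm wide holding 6 cm of water at 23–25 °C for 6 min. Floating immobility was timed over the last 4 min. n = 9-10 per group; ANOVA with Dunnett's test.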

Mus musculus [12] = experiment: Antidepressant-like activity in Swiss Albino mouse at 10 mg/kg by forced swimming test; type: functional; procedure, shortened: as §4
Mus musculus [13] = experiment: Antidepressant-like activity in Swiss Albino mouse at 20 mg/kg by forced swimming test; type: functional; procedure, shortened: as §4
Mus musculus [14] = organism: Mus musculus; experiment: Reduction in spontaneous locomotor activity in Swiss Albino mouse; type: functional, organism-based
Procedure, shortened: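 Male Albino Swiss mice dosed ip were placed singly in photoresistor actometers (24 cm diameter, two light beams). Beam crossings were counted over the first 6 min and over a 30-min session. ANOVA with Dunnett's test.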

Mus musculus [15] = organism: Mus musculus; experiment: Effect on body temperature in Swiss Albino mouse; type: functional, organism-based
Procedure, shortened: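 Male Albino Swiss mice received the agent alone ip as a suspension in 1% aqueous Tween 80. Rectal body temperature was read at 30, 60, 90 and 120 min after dosing and expressed as Δt from the basal value taken at the start. Six to ten animals per dose.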

Mus musculus [16] = experiment: Antidepressant-like activity in Swiss Albino mouse at 2.5 mg/kg by forced swimming test; type: functional; procedure, shortened: as §4
Mus musculus [17] = experiment: Antidepressant-like activity in C57BL/6J mouse at 5 mg/kg by tail suspension test; type: functional
Mus musculus [18] = experiment: Antidepressant-like activity in C57BL/6J mouse at 10 mg/kg by tail suspension test; type: functional
Procedure, shortened: (§5)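 Tail suspension in male C57BL/6J mice (22–23 g), dosed ip in 1% Tween 80 suspension 30 min before the test. Each mouse hung by adhesive tape about 1 cm from the tail tip, 75 cm above the floor. Total immobility, meaning no limb or body movement except breathing, was scored manually over 6 min. n = 9-10 per group; one-way ANOVA then Dunnett's test.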

Mus musculus [19] = experiment: Antidepressant-like activity in C57BL/6J mouse at 20 mg/kg by tail suspension test; type: functional; procedure, shortened: as §5

Row | SMILES | Activity (Mus musculus [2]) | Ki [3] | Ki [4] | Ki (D(2) dopamine receptor) | other results
1 | CN1C(=O)CN=C(c2ccccc2)c2cc(Cl)ccc21 [DIAZEPAM] | 6.7 | – | – | – | Activity (Mus musculus [1]): 6.8
2 | COc1ccccc1N1CCN(CCCCN2C(=O)C[C@H](NC(=O)CC3CC4CCC3C4)C2=O)CC1 (stereo not given in full) | – | 9 nM | 47 nM | 880 nM | Activity (Mus musculus [5]): Active
3 | O=C1C[C@H](NC(=O)C23CC4CC(CC(C4)C2)C3)C(=O)N1CCCCN1CCN(c2cccc(Cl)c2)CC1 | 4.6 | 47 nM | 25 nM | 21200 nM | Activity (Mus musculus [6]): 5.1; Activity (Mus musculus [7]): 5.6; Activity [8]: Active
4 | COc1ccccc1N1CCN(CCCCN2C(=O)C[C@H](NC(=O)C34CC5CC(CC(C5)C3)C4)C2=O)CC1 | – | 4 nM | 173 nM | 1780 nM | Activity (Mus musculus [5]): Active
5 | O=C(N[C@H]1CC(=O)N(CCCCN2CCN(c3cccc(Cl)c3)CC2)C1=O)C1CCCC1 | – | 28 nM | 47 nM | 12400 nM | Activity (Mus musculus [5]): Active
6 | COc1ccccc1N1CCN(CCCCNC(=O)[C@@H]2CCCN2C(=O)C2CCCCC2)CC1 | – | 19 nM | 990 nM | 3590 nM | Activity (Mus musculus [9]): Active
7 | COc1ccccc1N1CCN(CCCCN2C(=O)C[C@H](NC(=O)C3CCCC3)C2=O)CC1 | 3.4 | 23 nM | 480 nM | 905 nM | Activity [10]: Agonist; Activity (Mus musculus [6]): 5.2; Activity (Mus musculus [7]): 6; Activity (Mus musculus [11]): 133.4 s; Activity (Mus musculus [12]): 123.3 s; Activity (Mus musculus [13]): 103 s; Activity (Mus musculus [14]): Active
8 | O=C(N[C@H]1CC(=O)N(CCCCN2CCN(c3cccc(Cl)c3)CC2)C1=O)C1CCCCC1 | – | 26 nM | 6.51 nM | 2130 nM | Activity (Mus musculus [15]): inactive
9 | COc1ccccc1N1CCN(CCCCN2C(=O)CCC2=O)CC1 | – | – | 1510 nM | 490 nM | –
10 | O=C1CCC(=O)N1CCCCN1CCN(c2cccc(Cl)c2)CC1 | – | 32 nM | 121 nM | 7800 nM | –
11 | COc1ccccc1N1CCN(CCCCN2C(=O)C[C@H](NC(=O)C3CCCCC3)C2=O)CC1 | 6.6 | 19 nM | 183 nM | 2080 nM | Activity [10]: Agonist; Activity (Mus musculus [1]): 4.7; Activity (Mus musculus [6]): 7; Activity (Mus musculus [7]): 7.5; Activity (Mus musculus [16]): 131.6 s; Activity (Mus musculus [11]): 110 s; Activity (Mus musculus [12]): 102 s; Activity (Mus musculus [13]): 128.1 s; Activity (Mus musculus [17]): 147.9 s; Activity (Mus musculus [18]): 129.1 s; Activity (Mus musculus [19]): 116.1 s; Activity (Mus musculus [14]): inactive
12 | CN(C)CCCN1c2ccccc2CCc2ccccc21 [IMIPRAMINE] | – | – | – | – | Activity (Mus musculus [12]): 149.1 s; Activity (Mus musculus [13]): 107.8 s; Activity (Mus musculus [17]): 147.4 s; Activity (Mus musculus [18]): 102.5 s; Activity (Mus musculus [19]): 90.2 s
13 | O=C(CC1CC2CCC1C2)N[C@H]1CC(=O)N(CCCCN2CCN(c3cccc(Cl)c3)CC2)C1=O (stereo not given in full) | – | 21 nM | 4.2 nM | 776 nM | Activity (Mus musculus [15]): inactive
